# Reference: ChEMBL document CHEMBL4513216, “Probing the Open Global Health Chemical Diversity Library for Multistage-Active Starting Points for Next-Generation Antimalarials” (ACS Infect Dis, 2020)
# Test: Toxicity liver stage against HepG2, at 10uM
# Format: cell-based
# Design: test concentration 10 uM, cell line HepG2-A16-CD81EGFP
# Conditions: human, HepG2-A16-CD81EGFP cells; read-out: INHIBITION
# Summary of the method: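 Uninfected HepG2-A16-CD81EGFP cells, 3 × 10^3 per well, 1536-well, plated on prespotted compound at 10 μM final, parasite-free screening media added to match infected plates; puromycin 10 μM positive, DMSO 0.5% negative; run in parallel with 48 h PbLuc assay at 37 °C, 5% CO2; viability by CellTiter-Glo luminescence, normalized to controls.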
structure (smiles),measurement,value
CC(=O)C1(c2ccccc2)CCN(C(=O)C2CNCCO2)CC1 (stereo not drawn),cytotoxicity at 10 µM,-3.73%
CN(C)CC1CN(c2ccc(C#N)cn2)CCO1 (stereo not drawn),cytotoxicity at 10 µM,-4.67%
CN(C)CCC1CCN(c2cc(N3CCCC3CO)ncn2)CC1 (stereo not drawn),cytotoxicity at 10 µM,-6.27%
Cc1ccc(C)c2c(C)c(C(=O)NCCC(=O)N3CCOCC3)oc12,cytotoxicity at 10 µM,1.04%
CN1CCC(c2n[nH]c3ncccc23)C1 (stereo not drawn),cytotoxicity at 10 µM,-20.1%
CN(C)c1ncc(CNC2CC(=O)N(CCc3cccc(Cl)c3)C2)s1 (stereo not drawn),cytotoxicity at 10 µM,-132%
COc1ccc2c(c1)OCC(Cc1ccc(C)nc1N)C2 (stereo not drawn),cytotoxicity at 10 µM,-2.57%
CC(=O)c1c(F)cccc1NC1CCN(C(=O)C2CCCCC2)CC1,cytotoxicity at 10 µM,20.7%
O=S(=O)(c1ccccc1)N1CCCC(Cn2cncn2)C1 (stereo not drawn),cytotoxicity at 10 µM,-4.28%
Cc1ccc(N2N=C(C(=O)O)S(=O)(=O)c3cccnc32)cc1,cytotoxicity at 10 µM,-8.87%
CNC(=O)c1cnc(/C=C/c2cc(OC)c(OC)c(OC)c2)s1,cytotoxicity at 10 µM,-15.5%
Cc1n[nH]c(C2CN(Cc3nnc(C4CCC4)o3)CCO2)n1 (stereo not drawn),cytotoxicity at 10 µM,-3.72%
CN(C)c1cc(CNC(=O)c2ccccc2S(C)(=O)=O)ccn1,cytotoxicity at 10 µM,-10.7%
c1cc(C2CCN(Cc3nc(C4CC4)no3)CC2)[nH]n1,cytotoxicity at 10 µM,7.45%
Cc1ccc(-c2cc(N)c(=O)n(CC(=O)NC3CCCC3)n2)s1,cytotoxicity at 10 µM,-20.3%
CCc1nc2n(n1)CC(NCc1nc(-c3ccccn3)no1)CC2 (stereo not drawn),cytotoxicity at 10 µM,-3.45%
COc1cc(C#N)ccc1OC12CCCN(CC1)C2 (stereo not drawn),cytotoxicity at 10 µM,-19.1%
Cc1cccc(NC(C)C(=O)Nc2nccs2)c1 (stereo not drawn),cytotoxicity at 10 µM,-0.524%
CN(CC1(O)CCN(c2ccnc3ccncc23)CC1)C(=O)CCN,cytotoxicity at 10 µM,-6.86%
CC(Cn1ccnc1)NC(=O)C1(c2ccccc2)CC1 (stereo not drawn),cytotoxicity at 10 µM,-5.74%
O=C(NCC1(O)CCSC1)c1cccc(-n2cccn2)c1 (stereo not drawn),cytotoxicity at 10 µM,-3.5%
Cc1nc(CN2CCCC(N(C)CC3CCCC3)C2)no1 (stereo not drawn),cytotoxicity at 10 µM,-7.3%
Cc1noc(C)c1CN1C[C@@H]2COC[C@@H](CC(=O)N3CCCCO3)[C@@H]2C1,cytotoxicity at 10 µM,-72.4%
CSc1nc2ncc3c(=O)n(CCN4CCCCC4)ccc3n2n1,cytotoxicity at 10 µM,5.23%
Cc1ccsc1CNC(=O)NC1CCCc2c1cnn2CCO (stereo not drawn),cytotoxicity at 10 µM,3.33%
CC(C)CN1C(=O)C2(CCN(CC3CCOCC3)C2)c2ccccc21 (stereo not drawn),cytotoxicity at 10 µM,-71.2%
CCCn1ncc(-c2ccnc(N[C@@H]3C[C@H]4CC[C@@H]3C4)n2)c1C,cytotoxicity at 10 µM,0.541%
Cc1nn(C)c(Cl)c1C1CCCN1CC(=O)N1CCOCC1 (stereo not drawn),cytotoxicity at 10 µM,3.41%
COc1c2ccc(C(=O)NCCCn3ncccc3=O)cc2nn1C,cytotoxicity at 10 µM,0.905%
CCC(=O)N1CCc2nc3cc(OC)c(OC)cc3c(=O)n2CC1,cytotoxicity at 10 µM,2.65%
Cc1cnn(CC2CCCCN2C(=O)CCCc2nc(C)no2)c1 (stereo not drawn),cytotoxicity at 10 µM,1.46%
O=C(Nc1nc2c(s1)CN(S(=O)(=O)C1CC1)CC2)c1ccsc1,cytotoxicity at 10 µM,24.9%
CN1CCCN(c2ccc(F)cc2CNC(=O)c2ccsc2)CC1,cytotoxicity at 10 µM,-12.3%
COCCn1ccnc1-c1[nH]cnc1C,cytotoxicity at 10 µM,-18.4%
CC(CCc1ccc(O)cc1)NC1CCN(S(C)(=O)=O)CC1 (stereo not drawn),cytotoxicity at 10 µM,1.46%
NC(=O)C1CCCN(C(=O)c2ccc(-n3ccnc3)cc2)C1 (stereo not drawn),cytotoxicity at 10 µM,-4.4%
CCS(=O)(=O)N1CCC2(CN(c3cccc(F)c3)C(=O)CN2C)C1 (stereo not drawn),cytotoxicity at 10 µM,-74.4%
Cc1nc(C)n(CC2CCCCN2CC(=O)N(C)Cc2ccco2)n1 (stereo not drawn),cytotoxicity at 10 µM,2.65%
Cn1ccnc1C1CCCN(C(=O)c2ccncc2F)C1 (stereo not drawn),cytotoxicity at 10 µM,3.18%
Cc1cc(C)n(C2CN(C(=O)Cn3c(=O)c(C)nc4ccccc43)C2)n1,cytotoxicity at 10 µM,-7.59%
Cc1cc(C)n(-c2ccnc(N3CCC(C(=O)N4CCCC4)CC3)n2)n1,cytotoxicity at 10 µM,-9.87%
Cn1cc(CN2CCC(CCC(=O)Nc3ccccc3Cl)CC2)cn1,cytotoxicity at 10 µM,-2.98%
CCn1cc(CN2CCCN(C(=O)CCSC)CC2)cn1,cytotoxicity at 10 µM,-1.11%
CC(NC(=O)N(C)C1CC1)c1ccc(Oc2cccnc2)c(F)c1 (stereo not drawn),cytotoxicity at 10 µM,-1.23%
CCN1CCN(CCCNC(=O)NC(C)c2nncn2C)CC1 (stereo not drawn),cytotoxicity at 10 µM,-12.8%
CN(CCc1nc2cc(Cl)ccc2[nH]1)C(=O)c1ncn[nH]1,cytotoxicity at 10 µM,-53.7%
COc1ccccc1OC1(C(=O)O)CCN(c2ccccn2)CC1,cytotoxicity at 10 µM,4.52%
Cc1nc(N2CCCC2)ncc1-c1cc(O)nc(N2CCOCC2)n1,cytotoxicity at 10 µM,10.4%
O=C1CC(CNc2cncc(Cl)n2)c2ccccc2N1 (stereo not drawn),cytotoxicity at 10 µM,-0.99%
CC(=O)c1ccc(C(=O)NCc2ccnc(N(C)C)n2)cc1,cytotoxicity at 10 µM,0.69%
CN(C)C(=O)N1CCC2(CC(=O)N(c3cccc(C#N)c3)C2)C1 (stereo not drawn),cytotoxicity at 10 µM,3.33%
CCn1ncc2c1CN(C(=O)Cc1ccccn1)CC2COC (stereo not drawn),cytotoxicity at 10 µM,-70.7%
CC(O)CN1CCN(C(=O)c2ccn(-c3ccccc3Cl)n2)CC1 (stereo not drawn),cytotoxicity at 10 µM,-11.6%
CN1CCN(c2ccccc2CNC(=O)CSC(F)(F)F)CC1,cytotoxicity at 10 µM,8.27%
Cc1cccc(OC2CCN(C(=O)c3ccc4ncsc4c3)CC2)n1,cytotoxicity at 10 µM,-3.78%
COc1ncccc1C(=O)N1CC[C@H]2C[C@H](c3ccncn3)O[C@@H]2C1,cytotoxicity at 10 µM,9.4%
COCCCN(Cc1cnc(C2CCCCC2)nc1)C1CCN(C)CC1,cytotoxicity at 10 µM,-4.43%
FC(F)(F)c1cccc(C2(CNCc3cc[nH]c3)CCOCC2)c1,cytotoxicity at 10 µM,-6.76%
Cc1cn[nH]c1C1COCCN1C(=O)c1ccc2c(c1)CCCC2 (stereo not drawn),cytotoxicity at 10 µM,-0.21%
Cc1cccc(CNCC2COC3(CCCCC3)O2)c1C (stereo not drawn),cytotoxicity at 10 µM,-139%
CC(C)c1cccc(-n2cc(O)c(C(N)=O)n2)c1,cytotoxicity at 10 µM,-5.93%
COCCCN1C(=O)c2ccc(C(=O)NCCc3c[nH]cn3)cc2C1=O,cytotoxicity at 10 µM,-3.76%
Cc1nn(C)cc1-c1ccnc(N2CCSCC2)n1,cytotoxicity at 10 µM,3.47%
COCCN1CCOCC2(CCN(c3cnccn3)CC2)C1,cytotoxicity at 10 µM,-87.4%
c1ccc(-c2nc(CNCC3CCCN3c3cccnn3)co2)cc1 (stereo not drawn),cytotoxicity at 10 µM,-12.7%
O=C(NC[C@H]1O[C@H](Cc2cc(-c3ccccn3)on2)CC[C@@H]1O)C1CC1,cytotoxicity at 10 µM,-2.69%
CCOc1ccc(C2CCCN2Cc2nnnn2C2CC2)cc1 (stereo not drawn),cytotoxicity at 10 µM,6.26%
COc1ccc(NC(=O)N2CCC3(CC2)NC(=O)CC3C(=O)O)cc1Cl (stereo not drawn),cytotoxicity at 10 µM,-3.06%
COCCCn1ccc(NC(=O)NCc2cccc(N(C)C)c2)n1,cytotoxicity at 10 µM,2.4%
COCCOCCCC(=O)N1CCC(Cc2ccccc2OC)CC1,cytotoxicity at 10 µM,7.28%
CCNC(=O)CNC(=O)c1ccn(S(=O)(=O)c2ccc(C)cc2)c1,cytotoxicity at 10 µM,-5.73%
Cc1ccc(N2CCCN(C(=O)c3cn(C)c4ccccc34)CC2)nn1,cytotoxicity at 10 µM,-9.53%
Cn1cc(-c2noc(C3(C)CCOCC3)n2)cn1,cytotoxicity at 10 µM,-5.65%
CCOC(=O)c1sc(NC(=O)COC)c(C#N)c1C,cytotoxicity at 10 µM,7.61%
CCn1cc(CNC(=O)CCc2nnc(-c3ccc(C)s3)o2)cn1,cytotoxicity at 10 µM,-2.83%
OC(CN1CCN(Cc2ccccc2)CC1)C1CC1 (stereo not drawn),cytotoxicity at 10 µM,3.3%
Cn1cccc1C1CCCN1Cc1noc(C(C)(C)C)n1 (stereo not drawn),cytotoxicity at 10 µM,-4.4%
CC(=O)c1c(F)cccc1N1CCC(Cc2cccnc2)CC1,cytotoxicity at 10 µM,43.6%
CC(=O)N1CCCN(CCCc2ccccc2)CC1,cytotoxicity at 10 µM,-9.28%
Cc1nnc(N2C[C@H](Oc3ccccn3)[C@H]3OCCC[C@H]32)s1,cytotoxicity at 10 µM,10.7%
Fc1cccc(CN2CCC(c3cc4ncccc4cn3)CC2)c1F,cytotoxicity at 10 µM,-7.62%
CCCc1nc(CN2CCCC(c3noc(C4CC4)n3)C2)no1 (stereo not drawn),cytotoxicity at 10 µM,-8.87%
COc1ccc(C)cc1C1(CNc2cn[nH]c(=O)c2Cl)CCOCC1,cytotoxicity at 10 µM,-6.65%
